Measured values published in ChEMBL document CHEMBL1125259, “Lipophilic glycosyl phosphotriester derivatives of AZT: synthesis, NMR transmembrane transport study, and antiviral activity” (1991).

Key:
Assay type in all cases: functional
[1] = molecular target: Human immunodeficiency virus type 1 reverse transcriptase (Human immunodeficiency virus 1) (UniProt Q72547); experiment: Compound ability to inhibit the production of HIV reverse transcriptase (RT) in preinfected PBL (peripheral blood lymphocytes) at 14 days at a concentration 5 uM
How it was run: (§1)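 PBL were infected with HIV-1 for 1 h at 37 °C, washed twice, and resuspended in complete medium with 10% interleukin-2 and anti-human α-interferon (1000 units/mL). Cells were plated at 1×10^6 cells/well with or without compound. At each time point, 50 µL supernatant was taken for RT assay ([³H]dTTP incorporation, cpm).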

[2] = molecular target: Human immunodeficiency virus type 1 reverse transcriptase (Human immunodeficiency virus 1) (UniProt Q72547); experiment: Compound ability to inhibit the production of HIV reverse transcriptase (RT) in preinfected PBL (peripheral blood lymphocytes) at 14 days at a concentration 1 uM; how it was run: as §1
[3] = molecular target: Human immunodeficiency virus type 1 reverse transcriptase (Human immunodeficiency virus 1) (UniProt Q72547); experiment: Compounds were evaluated for anti-RT activity by MTT dose and %protection was reported at 7 days of culture
How it was run: (§2)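 HIV-1 was preincubated with compound at 25 µM for 60 min at 37 °C, pelleted, and added to CEM-C113 cells (1×10^5 cells/mL) for 60 min at 37 °C. Medium was then replaced without compound. At days 7 and 9, viability was read by MTT assay on 100 µL of cell suspension.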

[4] = molecular target: Human immunodeficiency virus type 1 reverse transcriptase (Human immunodeficiency virus 1) (UniProt Q72547); experiment: Compound ability to inhibit the production of HIV reverse transcriptase (RT) in culture supernatant of CEM-CL13 on at 7 days at a concentration 0.2 uM
How it was run: (§3)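 CEM-C113 cells in RPMI 1640 with 5% heat-inactivated FCS and polybrene (2 µg/mL) were plated at 1×10^5 cells/mL with compound in PBS, in triplicate, and infected with HIV-1 LAV-Bru. From day 7, every 3–4 days, fresh medium with or without drug was added and 50 µL supernatant was taken for RT microassay. The RT microassay used poly(rA)-oligo(dT) and (methyl-³H)dTTP for 1 h at 37 °C, with TCA precipitation, read as cpm/50 µL.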

[5] = tested on: CCRF-CEM; experiment: Concentration that reduced by 50% the HIV induced CPE (cytopathic effect) on day 11.; settings: Homo sapiens, 264 h, read-out: ED50 (the source's name)
How it was run: (§4)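 CEM-C113 cells (1×10^5 cells/mL) were infected with HIV-1 LAV-Bru or mock-infected, with compound dilutions in triplicate, for at least 7 days. Medium with or without drug was renewed every 3–4 days for longer runs. MTT absorbance was read at 540 nm. CD50 = 50% reduction of mock-infected absorbance; ED50 = dose giving 50% protection from CPE. Values are averages of at least two experiments.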

[6] = molecular target: Human immunodeficiency virus type 1 reverse transcriptase (Human immunodeficiency virus 1) (UniProt Q72547); experiment: Percent inhibition measured as the production of HIV reverse transcriptase (RT) in culture supernatant of monocytic U937 on at 11 days at a concentration 1 uM
How it was run: (§5)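 U937 cells in RPMI 1640 with 5% heat-inactivated FCS, penicillin, streptomycin and polybrene (2 μg/mL), 37 °C, 5% CO2. Infected with HIV-1 LAV-Bru; compounds diluted in PBS. 50 μL supernatant aliquots were assayed for RT: 1 h, 37 °C, pH 7.8, Mg2+, poly(rA)-oligo(dT), [3H]dTTP, TCA-pyrophosphate stop, filter counting. % inhibition = 100 − 100 × (treated cpm / virus-control cpm).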

[7] = molecular target: Human immunodeficiency virus type 1 reverse transcriptase (Human immunodeficiency virus 1) (UniProt Q72547); experiment: Compound ability to inhibit the production of HIV reverse transcriptase (RT) in culture supernatant of monocytic U937 on at 11 days at a concentration 1 uM
How it was run: (§6)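 HIV-1-infected monocytic U937 cultures were kept up to 14 days with compound. Supernatant RT activity was measured as for CEM-C113, as [³H] cpm/50 µL. % inhibition = 100 − 100 × (cpm of treated samples / cpm of control virus).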

[8] = molecular target: Human immunodeficiency virus type 1 reverse transcriptase (Human immunodeficiency virus 1) (UniProt Q72547); experiment: Compounds were evaluated for anti-RT activity by MTT dose and % cell / viability was reported at 7 days of culture; how it was run: as §2
[9] = molecular target: Human immunodeficiency virus type 1 reverse transcriptase (Human immunodeficiency virus 1) (UniProt Q72547); experiment: Percent inhibition measured as the production of HIV reverse transcriptase (RT) in culture supernatant of monocytic U937 on at 7 days at a concentration 1 uM; how it was run: as §5
[10] = molecular target: Human immunodeficiency virus type 1 reverse transcriptase (Human immunodeficiency virus 1) (UniProt Q72547); experiment: Compounds were evaluated for anti-RT activity by MTT dose and % cell / viability was reported at 13 days of culture
[11] = molecular target: Human immunodeficiency virus type 1 reverse transcriptase (Human immunodeficiency virus 1) (UniProt Q72547); experiment: Percent inhibition evaluated for anti-RT activity at 7 days of culture; set-up: concentration or dose not given beside the values; settings: concentration not given here
How it was run: (§7)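 HIV-1 (12 500 CCID50) was preincubated with compound at 25 µM final for 60 min at 37 °C, pelleted by ultracentrifugation and resuspended. RT was measured at once with poly(rA)-oligo(dT) and ³H-dTTP (1 h, 37 °C, cpm). Treated virus was then put on CEM-C113 cells for 60 min and replaced with compound-free medium. Supernatant RT was read at days 7 and 9.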

[12] = molecular target: Human immunodeficiency virus type 1 reverse transcriptase (Human immunodeficiency virus 1) (UniProt Q72547); experiment: Compound ability to inhibit the production of HIV reverse transcriptase (RT) in preinfected PBL (peripheral blood lymphocytes) at 21 days at a concentration 5 uM; how it was run: as §1
[13] = molecular target: Human immunodeficiency virus type 1 reverse transcriptase (Human immunodeficiency virus 1) (UniProt Q72547); experiment: Compound ability to inhibit the production of HIV reverse transcriptase (RT) in culture supernatant of CEM-CL13 on at 26 days at a concentration 0.2 uM; how it was run: as §3
[14] = tested on: CCRF-CEM; experiment: Concentration that reduced by 50% the HIV induced CPE (cytopathic effect) on day 19.; settings: Homo sapiens, 456 h, read-out: ED50 (the source's name); how it was run: as §4
[15] = tested on: CCRF-CEM; experiment: Concentration required to reduce the viability of uninfected cells (CEM-CL13) by 50% on day 11.; settings: Homo sapiens, 264 h, read-out: CD50 (the source's name); how it was run: as §4
[16] = molecular target: Human immunodeficiency virus type 1 reverse transcriptase (Human immunodeficiency virus 1) (UniProt Q72547); experiment: Compounds were evaluated for anti-RT activity by MTT dose and %protection was reported at 13 days of culture
[17] = molecular target: Human immunodeficiency virus type 1 reverse transcriptase (Human immunodeficiency virus 1) (UniProt Q72547); experiment: Compounds were evaluated for anti-RT activity at 7 days of culture; how it was run: as §7
[18] = molecular target: Human immunodeficiency virus type 1 reverse transcriptase (Human immunodeficiency virus 1) (UniProt Q72547); experiment: Compound ability to inhibit the production of HIV reverse transcriptase (RT) in preinfected PBL (peripheral blood lymphocytes) at 7 days at a concentration 1 uM; how it was run: as §1
[19] = molecular target: Human immunodeficiency virus type 1 reverse transcriptase (Human immunodeficiency virus 1) (UniProt Q72547); experiment: Compounds were evaluated for anti-RT activity at 0 days of culture; how it was run: as §7
[20] = molecular target: Human immunodeficiency virus type 1 reverse transcriptase (Human immunodeficiency virus 1) (UniProt Q72547); experiment: Compound ability to inhibit the production of HIV reverse transcriptase (RT) in preinfected PBL (peripheral blood lymphocytes) at 10 days at a concentration 5 uM; how it was run: as §1
[21] = tested on: CCRF-CEM; experiment: Concentration that reduced by 50% the HIV induced CPE (cytopathic effect) on day 7.; settings: Homo sapiens, 168 h, read-out: ED50 (the source's name); how it was run: as §4
[22] = tested on: CCRF-CEM; experiment: Concentration required to reduce the viability of uninfected cells (CEM-CL13) by 50% on day 22.; settings: Homo sapiens, 528 h, read-out: CD50 (the source's name); how it was run: as §4
[23] = molecular target: Human immunodeficiency virus type 1 reverse transcriptase (Human immunodeficiency virus 1) (UniProt Q72547); experiment: Percent inhibition evaluated for anti-RT activity at 9 days of culture; set-up: concentration or dose not given beside the values; settings: concentration not given here; how it was run: as §7
[24] = molecular target: Human immunodeficiency virus type 1 reverse transcriptase (Human immunodeficiency virus 1) (UniProt Q72547); experiment: Compound ability to inhibit the production of HIV reverse transcriptase (RT) in culture supernatant of monocytic U937 on at 14 days at a concentration 1 uM; how it was run: as §6
[25] = tested on: CCRF-CEM; experiment: Concentration that reduced by 50% the HIV induced CPE (cytopathic effect) on day 22.; settings: Homo sapiens, 528 h, read-out: ED50 (the source's name); how it was run: as §4
[26] = tested on: CCRF-CEM; experiment: Concentration required to reduce the viability of uninfected cells (CEM-CL13) by 50% on day 19.; settings: Homo sapiens, 456 h, read-out: CD50 (the source's name); how it was run: as §4
[27] = molecular target: Human immunodeficiency virus type 1 reverse transcriptase (Human immunodeficiency virus 1) (UniProt Q72547); experiment: Percent inhibition evaluated for anti-RT activity at 0 days of culture; set-up: concentration or dose not given beside the values; settings: concentration not given here; how it was run: as §7

SMILES | Activity (c.p.m. 50ul-1) [4] | EC50 [5] [nM] | inhibition [6] [%] | Activity (c.p.m. 50ul-1) [7] | Cell viability [8] [%] | inhibition [9] [%] | Cell viability [10] [%] | inhibition [11] [%] | Activity (c.p.m. 50ul-1) [13] | EC50 [14] [nM] | CC50 [15] [µM] | Protection [16] [%] | Activity (c.p.m. 50ul-1) [17] | Activity (c.p.m. 50ul-1) [18] | Activity (c.p.m. 50ul-1) [19] | EC50 [21] [nM] | CC50 [22] [µM] | inhibition [23] [%] | Activity (c.p.m. 50ul-1) [24] | EC50 [25] [nM] | also measured
Cc1cn([C@H]2C[C@H](N=[N+]=[N-])[C@@H](CO)O2)c(=O)[nH]c1=O [ZIDOVUDINE] | 1500 | 120 | 7 | 134000 | 100 | 85 | 34 | 92 | 28000 | 180 | 23 | 26 | 5000 | 972 | 19000 | 120 | 22 | 76 | 37000 | 450 | Activity (c.p.m. 50ul-1) [1]: 302; Activity (c.p.m. 50ul-1) [2]: 2020; Protection [3]: 100%; Activity (c.p.m. 50ul-1) [12]: 542; Activity (c.p.m. 50ul-1) [20]: 984; CC50 [26]: 26 µM
CCCCCCCCCCCCCCCCOP(=O)(OC[C@H]1OC(O)[C@H](O)[C@@H](O)[C@@H]1O)OC[C@H]1OC(n2cc(C)c(=O)[nH]c2=O)C[C@@H]1N=[N+]=[N-] (some centres not stated) | 4500 | 180 | 53 | 68000 | 85 | 73 | 39 | 87 | 64000 | 1500 | 3 | 28 | 8000 | 3490 | 16000 | 180 | 3.2 | 58 | 4000 | 800 | Activity (c.p.m. 50ul-1) [1]: 157000; Activity (c.p.m. 50ul-1) [2]: 144000; Protection [3]: 81%; inhibition [27]: 9%; Activity (c.p.m. 50ul-1) [12]: 150000; Activity (c.p.m. 50ul-1) [20]: 36400; CC50 [26]: 3.2 µM
CCCCCCCCCCCCCCCCOP(=O)(OCCO[C@H]1O[C@H](CO)[C@@H](O)[C@H](O)[C@@H]1O)OCC1OC(n2cc(C)c(=O)[nH]c2=O)CC1N=[N+]=[N-] (some centres not stated) | 3900 | 1000 | 0 | 243000 | 41 | 0 | 12 | 0 | 61000 | 1700 | 28 | 0 | 81000 | 30200 | 13000 | 180 | 3.4 | 0 | 55000 | 1300 | Protection [3]: 21%; inhibition [27]: 26%; CC50 [26]: 3.4 µM
Cc1cn([C@H]2C[C@H](N=[N+]=[N-])[C@@H](COP(=O)(O)OC[C@H]3OC(O)[C@H](O)[C@@H](O)[C@@H]3O)O2)c(=O)[nH]c1=O (some centres not stated) | 1600 | 160 | 0 | 145000 | 50 | 36 | 17 | 70 | 65000 | 700 | 35 | 0 | 19000 | 1010 | 32000 | 200 | 35 | 10 | 17000 | 900 | Activity (c.p.m. 50ul-1) [1]: 732; Activity (c.p.m. 50ul-1) [2]: 408; inhibition [27]: 0%; Activity (c.p.m. 50ul-1) [12]: 373; Activity (c.p.m. 50ul-1) [20]: 798; CC50 [26]: 38 µM
